Assay results taken from ChEMBL document CHEMBL2346663 (J Med Chem, 2013).

Tests used:
Myeloperoxidase [1] = biological target: T1, Myeloperoxidase (Homo sapiens, UniProt P05164); test: Inhibition of human recombinant MPO-mediated taurine chlorination after 5 mins by microplate assay; assay type: single protein
T1 sequence (P05164 whole entry): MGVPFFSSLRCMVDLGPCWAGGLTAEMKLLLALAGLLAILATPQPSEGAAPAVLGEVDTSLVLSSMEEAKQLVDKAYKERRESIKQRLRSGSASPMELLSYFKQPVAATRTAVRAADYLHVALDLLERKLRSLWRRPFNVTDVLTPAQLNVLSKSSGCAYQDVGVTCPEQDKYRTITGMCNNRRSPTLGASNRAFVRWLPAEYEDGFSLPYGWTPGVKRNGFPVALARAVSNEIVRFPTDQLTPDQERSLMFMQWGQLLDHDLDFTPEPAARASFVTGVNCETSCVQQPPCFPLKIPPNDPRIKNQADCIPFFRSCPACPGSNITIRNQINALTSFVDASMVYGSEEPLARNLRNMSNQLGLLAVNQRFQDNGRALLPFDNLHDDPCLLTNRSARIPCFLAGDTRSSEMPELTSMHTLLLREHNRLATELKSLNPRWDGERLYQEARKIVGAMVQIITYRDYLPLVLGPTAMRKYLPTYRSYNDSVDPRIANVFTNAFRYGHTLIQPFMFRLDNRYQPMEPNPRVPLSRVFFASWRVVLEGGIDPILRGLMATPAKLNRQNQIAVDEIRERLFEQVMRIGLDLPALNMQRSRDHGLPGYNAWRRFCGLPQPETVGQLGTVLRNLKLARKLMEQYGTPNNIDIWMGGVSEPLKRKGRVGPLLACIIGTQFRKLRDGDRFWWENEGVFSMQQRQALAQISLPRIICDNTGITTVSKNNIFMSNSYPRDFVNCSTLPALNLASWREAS
Procedure, shortened: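 Recombinant MPO (40 nM) in 10 mM phosphate pH 7.4 with 300 mM NaCl and 15 mM taurine, inhibitor up to 20 µM, 37 °C. Started with H2O2 (100 µM), stopped after 5 min with catalase. Taurine chloramine measured with thionitrobenzoic acid at 412 nm. IC50 taken from the absorbance–concentration curve; no H2O2 set as 100% inhibition, no inhibitor as 0%.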

Myeloperoxidase [2] = biological target: T1, Myeloperoxidase; test: Inhibition of human recombinant MPO-mediated LDL oxidation after 5 mins by ELISA
Procedure, shortened: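 Recombinant MPO (1 µg/mL) with human plasma LDL (1000 µg/mL; ultracentrifuged fraction 1.019–1.067 g/mL, desalted in PBS) in PBS pH 7.2 with 4 mM HCl and test compound at several concentrations. Reaction started with 100 µM H2O2 at 37 °C and stopped after 5 min on ice. Oxidized LDL read by ELISA: 200 ng/well LDL coated, Mab AG9 antibody, alkaline phosphatase anti-mouse IgG, p-nitrophenyl phosphate, A405 corrected at 655 nm.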

[3] = biological target: Sodium-dependent serotonin transporter (Homo sapiens, UniProt P31645); test: Inhibition of serotonin reuptake at human SERT expressed in HEK293 cells coexpressing macrophage scavenger receptor; assay type: cell-based
Procedure, shortened: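 HEK-293 MSR cells grown in DMEM with 10% FCS, penicillin/streptomycin and 6 µg/mL Geneticin at 37 °C and 5% CO2. Cells transfected with a pcDNA3.1 human SERT plasmid and assayed for [3H]5-HT uptake.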

Homo sapiens = species on record: Homo sapiens; test: Selectivity ratio of Ki for human SERT to IC50 for human recombinant MPO-mediated LDL oxidation
Procedure, shortened: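 Ratio of two measured values. Recombinant human MPO (1 µg/mL) oxidised LDL (1000 µg/mL) in PBS pH 7.2 with 4 mM HCl and 100 µM H2O2 at 37 °C for 5 min. Oxidised LDL was detected by ELISA with Mab AG9 at 405 nm to give the IC50. hSERT was transiently expressed in HEK-293 MSR cells and assayed by [3H]5-HT uptake.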

Rattus norvegicus [4] = test: Toxicity in Wistar Han rat assessed as prostarted posture at 100 mg/kg, ip after 24 hrs; assay type: organism-based; parameters: dose 100 mg/kg, route intraperitoneal; conditions: in vivo
Procedure, shortened: (§1)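 Male Wistar Han rats (~285 g), 3 per group, given one i.p. dose in 2 ml alcohol/water 1:3 (v/v); vehicle-only controls. Doses were 10 or 100 mg/kg, or 1, 10 or 100 mg/kg, depending on the compound. Clinical signs recorded daily. Rats killed by exsanguination after 4 days, with gross organ examination at necropsy.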

Rattus norvegicus [5] = test: Toxicity in Wistar Han rat assessed as occurrence of piloerection at 100 mg/kg, ip after 24 hrs; assay type: organism-based; parameters: dose 100 mg/kg, route intraperitoneal; conditions: in vivo; procedure, shortened: as §1
Rattus norvegicus [6] = test: Toxicity in Wistar Han rat assessed as macroscopic kidney lesions at 1 to 100 mg/kg, ip by necropsic analysis; assay type: organism-based; parameters: dose 1-100 mg/kg, route intraperitoneal; conditions: in vivo
Procedure, shortened: (§2)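 Male Wistar Han rats (~285 g), 3 per group, received a single i.p. dose of 1, 10 or 100 mg/kg in alcohol/water 1:3 (v/v), with vehicle controls. Clinical signs were recorded daily. After 4 days, rats were killed by exsanguination, and liver, kidney, heart and muscle were examined grossly at necropsy.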

Rattus norvegicus [7] = test: Toxicity in Wistar Han rat assessed as macroscopic liver lesions at 1 to 100 mg/kg, ip by necropsic analysis; assay type: organism-based; parameters: dose 1-100 mg/kg, route intraperitoneal; conditions: in vivo; procedure, shortened: as §2
Rattus norvegicus [8] = test: Toxicity in Wistar Han rat assessed as macroscopic heart lesions at 1 to 100 mg/kg, ip by necropsic analysis; assay type: organism-based; parameters: dose 1-100 mg/kg, route intraperitoneal; conditions: in vivo; procedure, shortened: as §2
Rattus norvegicus [9] = test: Toxicity in Wistar Han rat assessed as mortality at 1 to 100 mg/kg, ip; assay type: organism-based; parameters: dose 1-100 mg/kg, route intraperitoneal; conditions: in vivo
Rattus norvegicus [10] = test: Toxicity in Wistar Han rat at 1 to 10 mg/kg, ip; assay type: organism-based; parameters: dose 1-10 mg/kg, route intraperitoneal; conditions: in vivo
Procedure, shortened: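 Male Wistar Han rats (~285 g), 3 per group, received a single i.p. injection of 1 or 10 mg/kg in alcohol/water 1:3 (v/v), with vehicle controls. Physical and clinical signs were recorded daily for 4 days, followed by exsanguination and gross necropsy.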

Rattus norvegicus [11] = test: Toxicity in Wistar Han rat assessed as macroscopic muscle lesions at 1 to 100 mg/kg, ip by necropsic analysis; assay type: organism-based, Muscle tissue; parameters: dose 1-100 mg/kg, route intraperitoneal; conditions: in vivo; procedure, shortened: as §2
Rattus norvegicus [12] = test: Toxicity in Wistar Han rat at 10 mg/kg, ip; assay type: organism-based; parameters: dose 10 mg/kg, route intraperitoneal; conditions: in vivo; procedure, shortened: as §1
Rattus norvegicus [13] = test: Toxicity in Wistar Han rat assessed as mortality at 10 to 100 mg/kg, ip after 4 days; assay type: organism-based; parameters: dose 10-100 mg/kg, route intraperitoneal; conditions: in vivo, 96 h
Rattus norvegicus [14] = test: Toxicity in Wistar Han rat assessed as occurrence of piloerection at 100 mg/kg, ip after 48 hrs; assay type: organism-based; parameters: dose 100 mg/kg, route intraperitoneal; conditions: in vivo; procedure, shortened: as §1
Rattus norvegicus [15] = test: Toxicity in Wistar Han rat assessed as occurrence of macroscopic liver lesions at 100 mg/kg, ip by necropsic analysis; assay type: organism-based; parameters: dose 100 mg/kg, route intraperitoneal; conditions: in vivo; procedure, shortened: as §1
Rattus norvegicus [16] = test: Toxicity in Wistar Han rat assessed as paralysis of hind limbs at 100 mg/kg, ip after 48 hrs; assay type: organism-based, Hindlimb; parameters: dose 100 mg/kg, route intraperitoneal; conditions: in vivo; procedure, shortened: as §1

Chain of Sodium-dependent serotonin transporter (P31645 whole entry): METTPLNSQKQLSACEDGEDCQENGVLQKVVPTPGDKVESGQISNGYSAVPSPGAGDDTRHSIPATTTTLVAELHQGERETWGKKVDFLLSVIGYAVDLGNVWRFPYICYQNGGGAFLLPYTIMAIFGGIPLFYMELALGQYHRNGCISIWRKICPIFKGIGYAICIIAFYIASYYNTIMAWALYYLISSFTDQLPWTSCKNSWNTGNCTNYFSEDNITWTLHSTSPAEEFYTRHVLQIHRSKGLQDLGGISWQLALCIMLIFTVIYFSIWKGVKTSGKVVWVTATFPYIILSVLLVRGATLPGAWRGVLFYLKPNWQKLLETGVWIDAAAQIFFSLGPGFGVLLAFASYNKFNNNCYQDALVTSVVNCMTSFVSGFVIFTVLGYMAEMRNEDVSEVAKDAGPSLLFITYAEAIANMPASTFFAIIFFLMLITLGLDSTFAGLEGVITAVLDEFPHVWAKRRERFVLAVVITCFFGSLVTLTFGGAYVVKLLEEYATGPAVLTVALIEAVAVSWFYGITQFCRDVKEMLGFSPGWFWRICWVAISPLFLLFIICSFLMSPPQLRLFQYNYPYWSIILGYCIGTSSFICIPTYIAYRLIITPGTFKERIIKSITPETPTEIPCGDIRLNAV

Row | SMILES | IC50 (Myeloperoxidase [1]; read-out: IC50) [nM] | IC50 (Myeloperoxidase [2]; read-out: IC50) [nM] | Ki ([3]; read-out: Ki) [nM] | Ratio (Homo sapiens) | further results
1 | Fc1ccc2[nH]cc(CCCNCc3ccccc3)c2c1 | 13 | 30 | 53 | 4.1 | 
2 | CCN(CCc1c[nH]c2ccc(F)cc12)S(C)(=O)=O |  |  |  | 12 | 
3 | NC(=O)CCCCc1c[nH]c2ccc(F)cc12 | 39 | 43 |  |  | 
4 | CCN(CCCc1c[nH]c2ccc(F)cc12)S(C)(=O)=O | 37 |  | 12 | 0.3 | 
5 | N#CCCCc1c[nH]c2ccc(F)cc12 | 63 | 72 | 184 | 2.9 | 
6 | NCCCc1c[nH]c2ccc(C(=O)O)cc12 |  |  |  |  | IC50 (Myeloperoxidase [1]): Not Active; IC50 (Myeloperoxidase [2]): Not Active; Ki ([3]; hek293): Not Active
7 | NC(=O)CCc1c[nH]c2c(F)cccc12 | 271 | 64 |  |  | 
8 | N#CSCCCc1c[nH]c2ccc(F)cc12 |  |  |  | 42 | 
9 | CCNC(=O)CCCc1c[nH]c2ccc(F)cc12 | 182 | 243 |  |  | 
10 | NCCSCCCc1c[nH]c2c(F)cccc12 | > 100 | > 100 | 539 |  | 
11 | NCCCCc1c[nH]c2ccc(C(=O)O)cc12 |  |  |  |  | IC50 (Myeloperoxidase [1]): Not Active; IC50 (Myeloperoxidase [2]): Not Active; Ki ([3]; hek293): Not Active
12 | N#CCCCc1c[nH]c2ccc(C(=O)O)cc12 |  |  |  |  | IC50 (Myeloperoxidase [1]): Not Active; IC50 (Myeloperoxidase [2]): Not Active; Ki ([3]; hek293): Not Active
13 | NCCSCCCc1c[nH]c2ccc(F)cc12 | 35 |  | 0.9 | 0.02 | 
14 | OCCNCCCc1c[nH]c2ccc(F)cc12 | 10 | 43 | 62 | 6.2 | 
15 | CCSCCc1c[nH]c2ccc(F)cc12 | > 100 | > 100 |  |  | Ki ([3]; hek293): Not Active
16 | Fc1ccc2[nH]cc(CCCN3CCN(c4ccccc4)CC3)c2c1 | 22 | 60 | 36 | 1.6 | 

Row | SMILES | IC50 (Myeloperoxidase [1]; read-out: IC50) [nM] | IC50 (Myeloperoxidase [2]; read-out: IC50) [nM] | Ki ([3]; read-out: Ki) [nM] | Ratio (Homo sapiens) | further results
17 | NCCSCCc1c[nH]c2ccc(F)cc12 |  |  | 2.3 | 0.6 | 
18 | NC(=O)CCc1c[nH]c2ccc(F)cc12 | 132 | 34 |  |  | 
19 | NCCc1c[nH]c2ccc(O)cc12 [SEROTONIN] |  |  |  |  | IC50 (Myeloperoxidase [1]): Not Active
20 | NCCc1c[nH]c2c(F)cccc12 | 29 | 28 | 29 | 1 | 
21 | NCCCCc1c[nH]c2c(F)cccc12 |  |  | 8 | 1.3 | 
22 | NC(=O)CCCCc1c[nH]c2c(F)cccc12 | 34 | 44 |  |  | 
23 | NC(=O)CCCc1c[nH]c2ccc(F)cc12 | 18 |  |  | 35 | Activity (Rattus norvegicus [4]): Toxic; Activity (Rattus norvegicus [5]): Toxic; Activity (Rattus norvegicus [6]): Non-toxic; Activity (Rattus norvegicus [7]): Non-toxic; Activity (Rattus norvegicus [8]): Non-toxic; Activity (Rattus norvegicus [9]): Non-toxic; Activity (Rattus norvegicus [10]): Non-toxic; Activity (Rattus norvegicus [11]): Non-toxic
24 | N[C@@H](Cc1ccc(O)cc1)C(=O)O [TYROSINE] |  |  |  |  | IC50 (Myeloperoxidase [1]): Not Active
25 | CCSCCCc1c[nH]c2ccc(F)cc12 | > 100 | > 100 |  |  | Ki ([3]; hek293): Not Active
26 | NCC(N)CCc1c[nH]c2ccc(F)cc12 (stereo not given) | 60 | 26 | 12 | 0.2 | 
27 | NCCSCCc1c[nH]c2c(F)cccc12 |  |  | 24 | 8 | Activity (Rattus norvegicus [12]): Non-toxic; Activity (Rattus norvegicus [13]): Non-toxic; Activity (Rattus norvegicus [14]): Toxic; Activity (Rattus norvegicus [15]): Toxic; Activity (Rattus norvegicus [16]): Toxic
28 | NCCc1c[nH]c2ccccc12 [TRYPTAMINE] | 770 |  |  |  | 
29 | CCCc1c[nH]c2ccc(F)cc12 | > 100 | > 100 |  |  | Ki ([3]; hek293): Not Active
30 | OCCNCCc1c[nH]c2ccc(F)cc12 | 10 | 31 | 10 | 1 | 
31 | NCCCc1c[nH]c2c(F)cccc12 | 24 | 26 | 24 | 1 | 
